Source: ChEMBL document CHEMBL1123113, “"Reverse" and "symmetrical" analogues of actinomycin D: metabolic activation and in vitro and in vivo tumor growth inhibitory activities” (J Med Chem, 1985)
pIC50: −log10 of the molar value.

Legend:
[1] = species: Rattus norvegicus; assay: Compound tested for NADPH oxidation in rat hepatic mycrosomal incubation; format: functional
Method in brief: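 Phenobarbital-induced male Sprague-Dawley rat liver microsomes were placed in both cuvettes, without epinephrine. NADPH 0.4 mM was added to the sample side only, and absorbance was read at 340 nm. Percent stimulation = (drug rate − basal)/basal × 100. Values are the average ± standard errors of triplicates.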

[2] = species: Rattus norvegicus; assay: Compound tested for adrenochrome formation in rat hepatic mycrosomal incubation; format: functional
Method in brief: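 Adrenochrome assay for superoxide: epinephrine in 0.01 N HCl plus 300 µg of phenobarbital-induced rat liver microsomes at 37 °C. NADPH 0.4 mM was added to the sample side 1 min later, and the rate was read at 480 nm (ε 4.02 mM−1 cm−1). Drugs were at ≤100 µM, made in 150 mM KCl–50 mM Tris, pH 7.4. Percent stimulation is over basal rate, in triplicate.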

[3] = Minimum tolerated dose is the lethal dose for 10% normal mice for deaths during 21 days; format: ADME, organism-based; conditions: mouse, in vivo
Method in brief: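 Tumor-free male BDF1 mice (18–22 g) received a broad dose range ip in 5% dimethyl sulfoxide-saline on days 1, 5 and 9. Deaths were recorded over 21 days. The LD10 (dose killing 10% of animals) was calculated from a plot of log-dose vs. percent mortality.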

[4] = tested on: P388; assay: Inhibition of DNA synthesis was measured as the concentration required to cause 50% reduction (in 1h) in methyl [3H]thymidine incorporation into acid precipitable material using P388 cells; format: functional, cell-based; conditions: Mus musculus
Method in brief: (§1)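 P388 cells were exposed for 1 h. IC50 (µM) was taken as 50% reduction of methyl-[3H]thymidine (DNA) or 2-[14C]uridine (RNA) incorporation into acid-precipitable material. The ratio is IC50 DNA divided by IC50 RNA.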

[5] = tested on: P388; assay: Inhibition of RNA synthesis was measured as the concentration required to cause 50% reduction (in 1h) in 2-[14C]uridine incorporation into acid precipitable material using P388 cells; format: functional, cell-based; conditions: Mus musculus, P388, 1 h
[6] = Therapeutic index (MTD/MED) value of the compound; conditions: read-out: TI
[7] = IC50 DNA/IC50 RNA ratio of the compound; format: functional; method in brief: as §1

With `CCN(CC)C(=O)c1cc(=O)c(C)c2oc3c(C)c4oc(-c5ccccc5)nc4c(C(=O)N(CC)CC)c3nc1-2` the NADPH oxidation [1] was 8.9 nM min-1 (mg of protein)-1 and the adrenochrome formation [2] was 2.13 nM min-1 (mg of protein)-1.

For `Cc1c2oc3c(C)c4oc(-c5ccccc5)nc4c(C(=O)N[C@@H]4C(=O)N[C@H](C(C)C)C(=O)N5CCC[C@H]5C(=O)N(C)CC(=O)N(C)[C@@H](C(C)C)C(=O)O[C@@H]4C)c3nc-2c(C(=O)N[C@@H]2C(=O)N[C@H](C(C)C)C(=O)N3CCC[C@H]3C(=O)N(C)CC(=O)N(C)[C@@H](C(C)C)C(=O)O[C@@H]2C)c(N)c1=O`, the MTD at 504 h [3] was 1.8 mg/kg, the pIC50 [4] was 6.10 and the pIC50 [5] was 7.15. The selectivity ratio [6] was 60.

With `Cc1c2oc3c(C)c4oc(-c5ccccc5)nc4c(C(=O)N[C@@H]4C(=O)N[C@H](C(C)C)C(=O)N5CCC[C@H]5C(=O)N(C)CC(=O)N(C)[C@@H](C(C)C)C(=O)O[C@@H]4C)c3nc-2c(C(=O)N[C@@H]2C(=O)N[C@H](C(C)C)C(=O)N3CCC[C@H]3C(=O)N(C)CC(=O)N(C)[C@@H](C(C)C)C(=O)O[C@@H]2C)cc1=O` the MTD at 504 h [3] was 2 mg/kg, the pIC50 [4] was 5.24 and the pIC50 [5] was 5.49. It also gave a selectivity ratio [6] of 10.

`Cc1nc2c(C(=O)N[C@H]3C(=O)N[C@@H](C(C)C)C(=O)N4CCC[C@H]4C(=O)N(C)CC(=O)N(C)[C@H](C(C)C)C(=O)O[C@H]3C)c3nc4c(C(=O)N[C@@H]5C(=O)N[C@H](C(C)C)C(=O)N6CCC[C@@H]6C(=O)N(C)CC(=O)N(C)[C@@H](C(C)C)C(=O)O[C@@H]5C)c(N)c(=O)c(C)c-4oc3c(C)c2o1` showed a Ratio [7] of 11.2.

With `Cc1c2oc3c(C)c(O)c(N)c(C(=O)N[C@@H]4C(=O)N[C@H](C(C)C)C(=O)N5CCC[C@H]5C(=O)N(C)CC(=O)N(C)[C@@H](C(C)C)C(=O)O[C@@H]4C)c3nc-2c(C(=O)N[C@@H]2C(=O)N[C@H](C(C)C)C(=O)N3CCC[C@H]3C(=O)N(C)CC(=O)N(C)[C@@H](C(C)C)C(=O)O[C@@H]2C)cc1=O` the MTD at 504 h [3] was 3.5 mg/kg, the pIC50 [4] was 5.29 and the pIC50 [5] was 5.29. It also gave a selectivity ratio [6] of 13.

Compound `Cc1c2oc3c(C)c4oc(-c5ccccc5)nc4c(C(=O)N[C@H]4C(=O)N[C@@H](C(C)C)C(=O)N5CCC[C@H]5C(=O)NCC(=O)N(C)[C@H](C(C)C)C(=O)O[C@H]4C)c3nc-2c(C(=O)N[C@@H]2C(=O)N[C@H](C(C)C)C(=O)N3CCC[C@@H]3C(=O)NCC(=O)N[C@@H](C(C)C)C(=O)O[C@@H]2C)cc1=O` has a Ratio [7] of 1.78.

With `CCN(CC)C(=O)c1c2nc3c(C(=O)N(CC)CC)c4nc(C)oc4c(C)c3oc-2c(C)c(=O)c1N` the NADPH oxidation [1] was 8.9 nM min-1 (mg of protein)-1 and the adrenochrome formation [2] was 2.13 nM min-1 (mg of protein)-1.

For `Cc1c2oc3c(C)c4oc(-c5ccccc5)nc4c(C(=O)N[C@H]4C(=O)N[C@@H](C(C)C)C(=O)N5CCC[C@H]5C(=O)N(C)CC(=O)N(C)[C@H](C(C)C)C(=O)O[C@H]4C)c3nc-2c(C(=O)N[C@@H]2C(=O)N[C@H](C(C)C)C(=O)N3CCC[C@@H]3C(=O)N(C)CC(=O)N(C)[C@@H](C(C)C)C(=O)O[C@@H]2C)c(N)c1=O`, the Ratio [7] was 11.4.

Compound `Cc1c2oc3c(C)c(O)c(N)c(C(=O)N[C@H]4C(=O)N[C@@H](C(C)C)C(=O)N5CCC[C@H]5C(=O)N(C)CC(=O)N(C)[C@H](C(C)C)C(=O)O[C@H]4C)c3nc-2c(C(=O)N[C@@H]2C(=O)N[C@H](C(C)C)C(=O)N3CCC[C@@H]3C(=O)N(C)CC(=O)N(C)[C@@H](C(C)C)C(=O)O[C@@H]2C)c(N)c1=O` has a Ratio [7] of 0.97.

`Cc1c2oc3c(C)ccc(C(=O)N[C@@H]4C(=O)N[C@H](C(C)C)C(=O)N5CCC[C@@H]5C(=O)NCC(=O)N[C@@H](C(C)C)C(=O)O[C@@H]4C)c3nc-2c(C(=O)N[C@H]2C(=O)N[C@@H](C(C)C)C(=O)N3CCC[C@H]3C(=O)NCC(=O)N[C@H](C(C)C)C(=O)O[C@H]2C)c(N)c1=O` showed a Ratio [7] of 22.4.

Compound `Cc1c2oc3c(C)c(O)c(N)c(C(=O)N[C@H]4C(=O)N[C@@H](C(C)C)C(=O)N5CCC[C@H]5C(=O)N(C)CC(=O)N(C)[C@H](C(C)C)C(=O)O[C@H]4C)c3nc-2c(C(=O)N[C@@H]2C(=O)N[C@H](C(C)C)C(=O)N3CCC[C@@H]3C(=O)N(C)CC(=O)N(C)[C@@H](C(C)C)C(=O)O[C@@H]2C)cc1=O` has a Ratio [7] of 1.
